In paper PMC12541583 (Acta Pharmaceutica Sinica. B, 2025):
Blank lines part the entries; values can stand above or below the molecule they belong to.

Experiments:
PARP1 [1] = molecular target: PARP1 (Rattus norvegicus, UniProt P27008); test: In vitro autoradiography of [18F]AZD9574 on rat brain sections; type: binding; settings: blocker 10 μmol/L
PARP1 [2] = test: In vitro autoradiography of [18F]AZD9574 on NHP cerebellum brain sections; type: binding; settings: blocker 10 μmol/L
How it was run: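 Rat and NHP brain sections were pre-incubated 10 min at ambient temperature in 50 mmol/L Tris–HCl with 0.1% BSA. They were then incubated 1 h with radioligand (~4 μCi/mL, ~4 nmol/L), with blockers at 10 μmol/L added beforehand. Sections were rinsed twice for 2 min in ice-cold buffer with ethanol, dipped in cold water, air-dried and exposed to imaging plates overnight. ROI radioactivity was taken as % of control; mean ± SD, n = 3.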

CYP2C9 = CYP2C9 (Homo sapiens, UniProt P11712); test: CYP interactions, CYP2C9; type: in vitro ADME
Sequence of CYP2C9 (P11712 whole entry, species assumed): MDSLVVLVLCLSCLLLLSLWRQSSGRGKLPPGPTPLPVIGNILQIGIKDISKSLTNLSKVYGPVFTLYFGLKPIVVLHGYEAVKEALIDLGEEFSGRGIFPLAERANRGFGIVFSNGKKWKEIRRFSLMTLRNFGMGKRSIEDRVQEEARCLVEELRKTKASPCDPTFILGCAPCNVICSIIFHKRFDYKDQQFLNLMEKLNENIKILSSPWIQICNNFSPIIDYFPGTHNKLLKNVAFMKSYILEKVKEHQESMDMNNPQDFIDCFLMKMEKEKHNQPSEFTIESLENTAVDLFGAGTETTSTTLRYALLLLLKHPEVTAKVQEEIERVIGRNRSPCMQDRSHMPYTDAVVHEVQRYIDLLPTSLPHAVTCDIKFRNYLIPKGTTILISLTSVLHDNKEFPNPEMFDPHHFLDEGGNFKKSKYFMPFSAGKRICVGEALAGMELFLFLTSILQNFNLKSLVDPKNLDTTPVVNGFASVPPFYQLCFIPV

CYP2D6 = CYP2D6 (Homo sapiens, UniProt P10635); test: CYP interactions, CYP2D6; type: in vitro ADME
Sequence of CYP2D6 (P10635 whole entry, species assumed): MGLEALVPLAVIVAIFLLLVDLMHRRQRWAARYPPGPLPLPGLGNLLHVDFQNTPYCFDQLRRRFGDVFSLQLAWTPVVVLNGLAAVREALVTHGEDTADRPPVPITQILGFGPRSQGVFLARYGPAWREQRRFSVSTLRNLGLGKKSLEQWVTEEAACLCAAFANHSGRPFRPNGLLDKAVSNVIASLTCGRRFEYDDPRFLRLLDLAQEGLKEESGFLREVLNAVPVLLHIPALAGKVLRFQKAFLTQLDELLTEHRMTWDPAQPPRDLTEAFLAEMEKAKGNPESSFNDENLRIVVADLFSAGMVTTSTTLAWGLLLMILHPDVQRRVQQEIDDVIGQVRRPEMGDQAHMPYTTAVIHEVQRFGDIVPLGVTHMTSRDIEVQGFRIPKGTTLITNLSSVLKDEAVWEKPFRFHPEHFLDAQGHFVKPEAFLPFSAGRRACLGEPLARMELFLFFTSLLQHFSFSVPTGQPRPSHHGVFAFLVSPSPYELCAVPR

PARP1 [3] = molecular target: PARP1 (Macaca mulatta, UniProt H9FQ77); test: NHP PET imaging of [18F]AZD9574, baseline and blocking; type: in vivo, rhesus monkeys
Sequence of PARP1 (Macaca mulatta, UniProt H9FQ77) (H9FQ77 1-1014): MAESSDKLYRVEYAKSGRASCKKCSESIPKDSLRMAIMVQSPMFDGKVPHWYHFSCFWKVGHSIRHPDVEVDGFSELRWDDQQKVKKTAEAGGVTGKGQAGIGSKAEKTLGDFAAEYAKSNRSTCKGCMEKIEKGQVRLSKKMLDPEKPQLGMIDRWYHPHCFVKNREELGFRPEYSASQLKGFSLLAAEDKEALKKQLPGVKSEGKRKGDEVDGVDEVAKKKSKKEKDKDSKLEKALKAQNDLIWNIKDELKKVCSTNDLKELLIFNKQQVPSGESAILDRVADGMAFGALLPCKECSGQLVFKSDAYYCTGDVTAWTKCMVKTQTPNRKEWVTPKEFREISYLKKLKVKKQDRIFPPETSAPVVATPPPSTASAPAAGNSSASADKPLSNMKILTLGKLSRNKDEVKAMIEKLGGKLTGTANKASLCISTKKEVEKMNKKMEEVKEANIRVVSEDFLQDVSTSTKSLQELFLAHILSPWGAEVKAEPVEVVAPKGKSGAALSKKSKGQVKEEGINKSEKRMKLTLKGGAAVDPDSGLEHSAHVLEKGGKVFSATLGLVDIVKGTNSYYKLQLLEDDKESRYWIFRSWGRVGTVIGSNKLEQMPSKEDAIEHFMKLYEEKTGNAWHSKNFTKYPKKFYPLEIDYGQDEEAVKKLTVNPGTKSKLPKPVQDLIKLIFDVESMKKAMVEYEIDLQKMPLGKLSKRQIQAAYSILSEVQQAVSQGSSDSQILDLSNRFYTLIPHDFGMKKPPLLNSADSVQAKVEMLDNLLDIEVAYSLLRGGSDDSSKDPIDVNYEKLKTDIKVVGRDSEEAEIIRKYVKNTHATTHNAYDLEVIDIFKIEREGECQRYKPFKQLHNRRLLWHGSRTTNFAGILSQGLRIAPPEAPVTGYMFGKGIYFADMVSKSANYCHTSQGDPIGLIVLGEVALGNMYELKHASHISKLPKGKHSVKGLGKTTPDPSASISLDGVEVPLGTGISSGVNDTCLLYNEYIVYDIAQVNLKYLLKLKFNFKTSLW
How it was run: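 An iv bolus of tracer (4.05 ± 0.54 mCi) was followed by 90 min dynamic 3D PET acquisition in 36 frames. ROIs were drawn on co-registered T1-weighted MRI. Regional SUV time–activity curves were generated; baseline scans n = 2 animals.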

CYP19A = molecular target: T1, CYP19A (Homo sapiens, UniProt P11511); test: CYP interactions, CYP19A; type: in vitro ADME
T1 sequence (P11511 1-503): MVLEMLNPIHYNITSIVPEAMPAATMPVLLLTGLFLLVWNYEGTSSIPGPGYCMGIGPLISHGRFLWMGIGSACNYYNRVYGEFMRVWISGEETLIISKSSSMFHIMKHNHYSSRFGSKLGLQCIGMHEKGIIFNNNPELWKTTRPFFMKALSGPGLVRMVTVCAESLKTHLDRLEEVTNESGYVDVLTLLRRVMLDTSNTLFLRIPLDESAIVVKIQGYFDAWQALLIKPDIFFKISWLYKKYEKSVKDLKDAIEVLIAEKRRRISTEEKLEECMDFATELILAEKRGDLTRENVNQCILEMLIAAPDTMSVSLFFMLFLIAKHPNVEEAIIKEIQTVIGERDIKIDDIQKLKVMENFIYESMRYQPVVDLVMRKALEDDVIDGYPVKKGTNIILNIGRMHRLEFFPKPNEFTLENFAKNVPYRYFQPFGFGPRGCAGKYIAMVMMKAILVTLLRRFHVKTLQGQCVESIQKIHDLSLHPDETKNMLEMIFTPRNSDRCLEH

CYP1A2 = molecular target: T2, CYP1A2 (Homo sapiens, UniProt P05177); test: CYP interactions, CYP1A2; type: in vitro ADME
T2 sequence (P05177 1-516): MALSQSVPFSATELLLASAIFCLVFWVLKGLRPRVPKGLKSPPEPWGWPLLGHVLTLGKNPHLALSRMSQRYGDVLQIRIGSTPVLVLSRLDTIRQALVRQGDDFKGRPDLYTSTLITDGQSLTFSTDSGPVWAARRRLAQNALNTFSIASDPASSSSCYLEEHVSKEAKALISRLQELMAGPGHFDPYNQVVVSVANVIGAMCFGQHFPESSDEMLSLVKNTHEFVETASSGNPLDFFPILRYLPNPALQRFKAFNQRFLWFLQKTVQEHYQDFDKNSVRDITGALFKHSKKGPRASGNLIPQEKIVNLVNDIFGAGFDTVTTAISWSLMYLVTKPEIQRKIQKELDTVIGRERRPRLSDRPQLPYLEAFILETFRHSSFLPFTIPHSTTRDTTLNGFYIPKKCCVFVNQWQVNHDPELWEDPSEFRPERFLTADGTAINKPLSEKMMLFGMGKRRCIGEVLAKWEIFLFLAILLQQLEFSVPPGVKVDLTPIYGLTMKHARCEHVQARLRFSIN

CYP3A4 = CYP3A4 (Homo sapiens, UniProt P08684); test: CYP interactions, CYP3A4; type: in vitro ADME
HepG2 cells = test: CellTiter-Glo luminescent cell viability assay in HepG2 cells; type: cell-based; settings: Homo sapiens, HepG2, read-out: HepG2 IC50
MDR1 (P-gp) = MDR1 (P-gp) (Homo sapiens, UniProt P08183); test: In vitro Pg-P efflux assay; type: in vitro ADME; settings: not told
Sequence of MDR1 (P-gp) (P08183 whole entry, species assumed): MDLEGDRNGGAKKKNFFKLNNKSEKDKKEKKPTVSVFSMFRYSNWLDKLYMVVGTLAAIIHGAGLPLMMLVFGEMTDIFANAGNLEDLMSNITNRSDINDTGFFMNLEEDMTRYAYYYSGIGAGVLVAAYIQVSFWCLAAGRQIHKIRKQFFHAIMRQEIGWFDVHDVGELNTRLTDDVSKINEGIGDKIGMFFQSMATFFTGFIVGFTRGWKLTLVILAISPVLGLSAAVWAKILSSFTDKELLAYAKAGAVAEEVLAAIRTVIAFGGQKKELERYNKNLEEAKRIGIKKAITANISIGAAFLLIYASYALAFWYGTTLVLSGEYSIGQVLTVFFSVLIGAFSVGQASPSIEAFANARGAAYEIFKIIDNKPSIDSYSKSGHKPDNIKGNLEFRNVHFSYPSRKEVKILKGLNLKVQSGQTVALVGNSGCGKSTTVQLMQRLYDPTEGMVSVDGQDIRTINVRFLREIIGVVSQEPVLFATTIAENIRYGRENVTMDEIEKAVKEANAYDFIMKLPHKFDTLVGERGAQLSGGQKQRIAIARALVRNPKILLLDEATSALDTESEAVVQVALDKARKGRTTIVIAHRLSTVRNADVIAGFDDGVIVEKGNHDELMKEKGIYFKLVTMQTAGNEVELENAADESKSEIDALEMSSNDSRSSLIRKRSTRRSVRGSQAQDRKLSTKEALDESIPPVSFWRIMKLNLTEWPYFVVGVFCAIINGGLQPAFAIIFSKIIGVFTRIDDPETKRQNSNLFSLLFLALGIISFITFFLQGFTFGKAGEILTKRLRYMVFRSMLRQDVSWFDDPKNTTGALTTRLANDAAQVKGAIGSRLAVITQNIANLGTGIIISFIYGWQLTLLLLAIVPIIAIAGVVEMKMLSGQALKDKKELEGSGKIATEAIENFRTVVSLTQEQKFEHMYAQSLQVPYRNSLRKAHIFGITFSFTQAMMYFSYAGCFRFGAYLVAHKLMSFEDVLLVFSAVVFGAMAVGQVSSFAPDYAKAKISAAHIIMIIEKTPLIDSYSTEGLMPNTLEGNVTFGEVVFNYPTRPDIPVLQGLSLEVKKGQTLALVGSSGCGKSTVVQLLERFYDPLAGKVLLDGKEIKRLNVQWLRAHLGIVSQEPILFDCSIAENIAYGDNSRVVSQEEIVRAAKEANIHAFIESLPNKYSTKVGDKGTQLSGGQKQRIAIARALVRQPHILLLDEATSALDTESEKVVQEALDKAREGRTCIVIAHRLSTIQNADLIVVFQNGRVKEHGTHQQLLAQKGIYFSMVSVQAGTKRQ

[4] = molecular target: human ether-a-go-go-related gene (hERG) channel (Homo sapiens, UniProt Q12809); test: In vitro hERG channel safety
CYP2C19 = CYP2C19 (Homo sapiens, UniProt P33261); test: CYP interactions, CYP2C19; type: in vitro ADME
Sequence of CYP2C19 (P33261 whole entry, species assumed): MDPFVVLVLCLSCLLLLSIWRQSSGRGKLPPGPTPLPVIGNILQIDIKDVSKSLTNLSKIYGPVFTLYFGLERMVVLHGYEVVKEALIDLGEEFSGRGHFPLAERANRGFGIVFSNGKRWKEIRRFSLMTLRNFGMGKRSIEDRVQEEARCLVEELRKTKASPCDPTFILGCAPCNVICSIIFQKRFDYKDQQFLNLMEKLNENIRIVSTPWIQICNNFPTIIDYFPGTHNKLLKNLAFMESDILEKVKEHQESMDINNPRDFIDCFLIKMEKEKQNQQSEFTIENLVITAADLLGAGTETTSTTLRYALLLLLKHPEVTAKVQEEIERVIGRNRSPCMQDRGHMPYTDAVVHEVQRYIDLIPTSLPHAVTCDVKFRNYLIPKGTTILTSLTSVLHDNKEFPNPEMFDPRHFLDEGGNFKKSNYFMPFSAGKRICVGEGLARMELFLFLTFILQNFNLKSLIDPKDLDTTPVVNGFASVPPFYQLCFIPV

PC3 cell lines = test: In vitro cellular uptake and blocking of [18F]AZD9574 in PC3 cells; type: cell-based; settings: blocker 1 μmol/L
How it was run: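 PC3 cells were grown in F-12K with 10% FBS and 1% penicillin–streptomycin at 37 °C, 5% CO2, and seeded at 1×10^5 cells/well 24 h before use. After two PBS rinses, 1 μCi/well tracer plus blocking agent was added in serum-free medium for 60 min at 37 °C. Cells were rinsed twice with cold PBS, lysed in 0.1 mol/L NaOH and counted in a gamma counter.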

Sequence of PARP1 (Rattus norvegicus, UniProt P27008) (P27008 whole entry): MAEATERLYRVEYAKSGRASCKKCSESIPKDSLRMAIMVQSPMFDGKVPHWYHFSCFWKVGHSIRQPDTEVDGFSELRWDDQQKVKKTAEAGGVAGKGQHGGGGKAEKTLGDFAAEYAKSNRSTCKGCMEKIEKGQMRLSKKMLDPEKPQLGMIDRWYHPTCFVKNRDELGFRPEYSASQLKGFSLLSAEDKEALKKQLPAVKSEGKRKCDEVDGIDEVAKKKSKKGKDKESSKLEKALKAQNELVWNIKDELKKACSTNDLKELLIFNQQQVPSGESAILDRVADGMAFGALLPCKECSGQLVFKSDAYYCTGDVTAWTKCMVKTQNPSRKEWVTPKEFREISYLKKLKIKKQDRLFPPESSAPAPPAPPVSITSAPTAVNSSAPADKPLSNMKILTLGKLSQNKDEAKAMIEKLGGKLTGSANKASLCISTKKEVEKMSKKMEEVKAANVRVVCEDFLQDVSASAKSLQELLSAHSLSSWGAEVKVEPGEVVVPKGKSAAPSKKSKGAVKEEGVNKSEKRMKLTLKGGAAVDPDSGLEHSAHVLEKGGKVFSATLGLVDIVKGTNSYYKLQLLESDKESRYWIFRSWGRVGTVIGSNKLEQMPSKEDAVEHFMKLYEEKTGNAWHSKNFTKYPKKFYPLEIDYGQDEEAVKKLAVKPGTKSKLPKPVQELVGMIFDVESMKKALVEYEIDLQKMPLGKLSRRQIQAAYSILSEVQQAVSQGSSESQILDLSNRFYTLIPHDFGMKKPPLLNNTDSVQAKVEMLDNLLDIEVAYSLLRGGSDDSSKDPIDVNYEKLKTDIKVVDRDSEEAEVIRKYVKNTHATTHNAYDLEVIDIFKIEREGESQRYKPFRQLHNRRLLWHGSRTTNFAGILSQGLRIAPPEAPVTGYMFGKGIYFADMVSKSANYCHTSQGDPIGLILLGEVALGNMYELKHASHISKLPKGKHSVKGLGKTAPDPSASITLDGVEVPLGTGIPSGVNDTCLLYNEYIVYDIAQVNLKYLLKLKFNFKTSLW

- reduction of [18F]AZD9574 radioactivity accumulation in all brain regions (PARP1 [1]): greater than 85%
SMILES: C[C@]12CCCN1CC1=NNC(=O)c3cc(F)cc4[nH]c2c1c34 [pamiparib]

- IC50 (CYP2C9): > 5 µM
- IC50 (CYP2D6): > 5 µM
- reduction of [18F]AZD9574 radioactivity accumulation in the cerebellum (area under curve 60-90 min) (PARP1 [3]; pretreatment 0.05 mg/kg): 37.7%
- reduction of [18F]AZD9574 radioactivity accumulation in the cerebellum (area under curve 60-90 min) (PARP1 [3]; pretreatment 0.5 mg/kg): 63.4%
- IC50 (CYP19A): > 5 µM
- IC50 (CYP1A2): > 5 µM
- IC50 (CYP3A4): > 5 µM
- IC50 (HepG2 cells): > 100 µM
- Papp A→B (MDR1 (P-gp)): 42.5 ×10⁻⁶ cm/s
- IC50 (CYP2C19): > 5 µM
SMILES: CNC(=O)c1ccc(N2CCN(Cc3ccc4nc(C)c(=O)[nH]c4c3F)CC2)c(F)n1 [compound 5, 6-fluoro-5-(4-((5-fluoro-2-methyl-3-oxo-3,4-dihydroquinoxalin-6-yl)methyl)piperazin-1-yl)-N-methylpicolinamide]
- effect on [18F]AZD9574 uptake in the cerebellum (PARP1 [2]): substantial uptake reduction
- IC50 [4]: > 100 µM

- reduction of [18F]AZD9574 radioactivity accumulation in all brain regions (PARP1 [1]): greater than 85%
SMILES: CNCc1ccc(-c2[nH]c3cc(F)cc4c3c2CCNC4=O)cc1 [rucaparib]

The remaining lines, values behind:

SMILES: C[C@]1(c2nc3c(C(N)=O)cccc3[nH]2)CCCN1 [veliparib]
- reduction of [18F]AZD9574 radioactivity accumulation in all brain regions (PARP1 [1]): greater than 85%

SMILES: O=C(c1cc(Cc2n[nH]c(=O)c3ccccc23)ccc1F)N1CCN(C(=O)C2CC2)CC1 [olaparib, reference compound]
- effect on [18F]AZD9574 uptake in the cerebellum (PARP1 [2]): substantial uptake reduction
- effect on [18F]AZD9574 uptake (PC3 cell lines): significantly attenuated

SMILES: COC1CCN(C(=O)c2cc(Cc3n[nH]c(=O)c4ccccc34)ccc2F)CC1 [AZD2461]
- reduction of [18F]AZD9574 radioactivity accumulation in all brain regions (PARP1 [1]): greater than 85%
